Tests used:
Brain [1] = assay: Ratio of drug uptake in ddY mouse brain at 1 uCi/100 uL, iv after 2 mins to drug uptake in ddY mouse brain at 1 uCi/100 uL, iv after 60 mins; format: ADME, organism-based; conditions: in vivo
Method in brief: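 Normal female ddY mice (5 weeks) received the radiotracer iv, and brain uptake (% ID/g, n = 4) was measured by gamma counting at 2 and 60 min. The index is brain uptake at 2 min divided by brain uptake at 60 min.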

[2] = Partition coefficient, log D of the compound; format: physicochemical; conditions: octanol/water
Method in brief: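 Radiotracer partitioned between n-octanol and PBS: vortexed 3 min at room temperature, centrifuged 5 min at 3000 rpm. Weighed samples of the octanol (100 μL) and buffer (500 μL) layers were counted. log D is the log of the ratio of counts per gram, octanol versus PBS.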

Blood [3] = assay: Biodistribution in ddY mouse blood at 1 uCi/100 uL, iv after 2 mins by gamma counting; format: ADME, organism-based; conditions: in vivo
Method in brief: (§1)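 Normal female ddY mice (5 weeks, about 20 g; n = 4 per group) received radiotracer iv. Organs were removed and weighed at 2–120 min and counted in a γ-counter. Percent dose per gram of wet tissue was calculated against diluted aliquots of the injected material and reported as mean ± SD.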

Brain [4] = assay: Biodistribution in ddY mouse brain at 1 uCi/100 uL, iv after 2 mins by gamma counting; format: ADME, organism-based; conditions: in vivo; method in brief: as §1
Heart [5] = assay: Biodistribution in ddY mouse heart at 1 uCi/100 uL, iv after 2 mins by gamma counting; format: ADME, organism-based; conditions: in vivo; method in brief: as §1
Liver [6] = assay: Biodistribution in ddY mouse liver at 1 uCi/100 uL, iv after 2 mins by gamma counting; format: ADME, organism-based; conditions: in vivo
Spleen [7] = assay: Biodistribution in ddY mouse spleen at 1 uCi/100 uL, iv after 2 mins by gamma counting; format: ADME, organism-based; conditions: in vivo
Lung [8] = assay: Biodistribution in ddY mouse lung at 1 uCi/100 uL, iv after 2 mins by gamma counting; format: ADME, organism-based; conditions: in vivo
Kidney [9] = assay: Biodistribution in ddY mouse kidney at 1 uCi/100 uL, iv after 2 mins by gamma counting; format: ADME, organism-based; conditions: in vivo; method in brief: as §1
Stomach [10] = assay: Biodistribution in ddY mouse stomach at 1 uCi/100 uL, iv after 2 mins by gamma counting; format: ADME, organism-based; conditions: in vivo
Intestine [11] = assay: Biodistribution in ddY mouse intestine at 1 uCi/100 uL, iv after 2 mins by gamma counting; format: ADME, organism-based; conditions: in vivo; method in brief: as §1
Thyroid gland [12] = assay: Biodistribution in ddY mouse thyroid at 1 uCi/100 uL, iv after 2 mins by gamma counting; format: ADME, organism-based; conditions: in vivo
Blood [13] = assay: Biodistribution in ddY mouse blood at 1 uCi/100 uL, iv after 15 mins by gamma counting; format: ADME, organism-based; conditions: in vivo, 0.25 h; method in brief: as §1
Brain [14] = assay: Biodistribution in ddY mouse brain at 1 uCi/100 uL, iv after 15 mins by gamma counting; format: ADME, organism-based; conditions: in vivo, 0.25 h; method in brief: as §1
Heart [15] = assay: Biodistribution in ddY mouse heart at 1 uCi/100 uL, iv after 15 mins by gamma counting; format: ADME, organism-based; conditions: in vivo, 0.25 h; method in brief: as §1
Liver [16] = assay: Biodistribution in ddY mouse liver at 1 uCi/100 uL, iv after 15 mins by gamma counting; format: ADME, organism-based; conditions: in vivo, 0.25 h
Spleen [17] = assay: Biodistribution in ddY mouse spleen at 1 uCi/100 uL, iv after 15 mins by gamma counting; format: ADME, organism-based; conditions: in vivo, 0.25 h
Lung [18] = assay: Biodistribution in ddY mouse lung at 1 uCi/100 uL, iv after 15 mins by gamma counting; format: ADME, organism-based; conditions: in vivo, 0.25 h
Kidney [19] = assay: Biodistribution in ddY mouse kidney at 1 uCi/100 uL, iv after 15 mins by gamma counting; format: ADME, organism-based; conditions: in vivo, 0.25 h; method in brief: as §1
Stomach [20] = assay: Biodistribution in ddY mouse stomach at 1 uCi/100 uL, iv after 15 mins by gamma counting; format: ADME, organism-based; conditions: in vivo, 0.25 h
Intestine [21] = assay: Biodistribution in ddY mouse intestine at 1 uCi/100 uL, iv after 15 mins by gamma counting; format: ADME, organism-based; conditions: in vivo, 0.25 h; method in brief: as §1
Thyroid gland [22] = assay: Biodistribution in ddY mouse thyroid at 1 uCi/100 uL, iv after 15 mins by gamma counting; format: ADME, organism-based; conditions: in vivo, 0.25 h
Blood [23] = assay: Biodistribution in ddY mouse blood at 1 uCi/100 uL, iv after 30 mins by gamma counting; format: ADME, organism-based; conditions: in vivo, 0.5 h; method in brief: as §1
Brain [24] = assay: Biodistribution in ddY mouse brain at 1 uCi/100 uL, iv after 30 mins by gamma counting; format: ADME, organism-based; conditions: in vivo, 0.5 h; method in brief: as §1
Heart [25] = assay: Biodistribution in ddY mouse heart at 1 uCi/100 uL, iv after 30 mins by gamma counting; format: ADME, organism-based; conditions: in vivo, 0.5 h; method in brief: as §1
Liver [26] = assay: Biodistribution in ddY mouse liver at 1 uCi/100 uL, iv after 30 mins by gamma counting; format: ADME, organism-based; conditions: in vivo, 0.5 h
Spleen [27] = assay: Biodistribution in ddY mouse spleen at 1 uCi/100 uL, iv after 30 mins by gamma counting; format: ADME, organism-based; conditions: in vivo, 0.5 h
Lung [28] = assay: Biodistribution in ddY mouse lung at 1 uCi/100 uL, iv after 30 mins by gamma counting; format: ADME, organism-based; conditions: in vivo, 0.5 h
Kidney [29] = assay: Biodistribution in ddY mouse kidney at 1 uCi/100 uL, iv after 30 mins by gamma counting; format: ADME, organism-based; conditions: in vivo, 0.5 h
Stomach [30] = assay: Biodistribution in ddY mouse stomach at 1 uCi/100 uL, iv after 30 mins by gamma counting; format: ADME, organism-based; conditions: in vivo, 0.5 h
Intestine [31] = assay: Biodistribution in ddY mouse intestine at 1 uCi/100 uL, iv after 30 mins by gamma counting; format: ADME, organism-based; conditions: in vivo, 0.5 h; method in brief: as §1
Thyroid gland [32] = assay: Biodistribution in ddY mouse thyroid at 1 uCi/100 uL, iv after 30 mins by gamma counting; format: ADME, organism-based; conditions: in vivo, 0.5 h
Blood [33] = assay: Biodistribution in ddY mouse blood at 1 uCi/100 uL, iv after 60 mins by gamma counting; format: ADME, organism-based; conditions: in vivo, 1 h; method in brief: as §1
Brain [34] = assay: Biodistribution in ddY mouse brain at 1 uCi/100 uL, iv after 60 mins by gamma counting; format: ADME, organism-based; conditions: in vivo, 1 h; method in brief: as §1
Heart [35] = assay: Biodistribution in ddY mouse heart at 1 uCi/100 uL, iv after 60 mins by gamma counting; format: ADME, organism-based; conditions: in vivo, 1 h; method in brief: as §1
Liver [36] = assay: Biodistribution in ddY mouse liver at 1 uCi/100 uL, iv after 60 mins by gamma counting; format: ADME, organism-based; conditions: in vivo, 1 h
Spleen [37] = assay: Biodistribution in ddY mouse spleen at 1 uCi/100 uL, iv after 60 mins by gamma counting; format: ADME, organism-based; conditions: in vivo, 1 h
Lung [38] = assay: Biodistribution in ddY mouse lung at 1 uCi/100 uL, iv after 60 mins by gamma counting; format: ADME, organism-based; conditions: in vivo, 1 h
Kidney [39] = assay: Biodistribution in ddY mouse kidney at 1 uCi/100 uL, iv after 60 mins by gamma counting; format: ADME, organism-based; conditions: in vivo, 1 h
Stomach [40] = assay: Biodistribution in ddY mouse stomach at 1 uCi/100 uL, iv after 60 mins by gamma counting; format: ADME, organism-based; conditions: in vivo, 1 h
Intestine [41] = assay: Biodistribution in ddY mouse intestine at 1 uCi/100 uL, iv after 60 mins by gamma counting; format: ADME, organism-based; conditions: in vivo, 1 h; method in brief: as §1
Thyroid gland [42] = assay: Biodistribution in ddY mouse thyroid at 1 uCi/100 uL, iv after 60 mins by gamma counting; format: ADME, organism-based; conditions: in vivo, 1 h
Blood [43] = assay: Biodistribution in ddY mouse blood at 1 uCi/100 uL, iv after 120 mins by gamma counting; format: ADME, organism-based; conditions: in vivo, 2 h; method in brief: as §1
Brain [44] = assay: Biodistribution in ddY mouse brain at 1 uCi/100 uL, iv after 120 mins by gamma counting; format: ADME, organism-based; conditions: in vivo, 2 h; method in brief: as §1
Heart [45] = assay: Biodistribution in ddY mouse heart at 1 uCi/100 uL, iv after 120 mins by gamma counting; format: ADME, organism-based; conditions: in vivo, 2 h; method in brief: as §1
Liver [46] = assay: Biodistribution in ddY mouse liver at 1 uCi/100 uL, iv after 120 mins by gamma counting; format: ADME, organism-based; conditions: in vivo, 2 h
Spleen [47] = assay: Biodistribution in ddY mouse spleen at 1 uCi/100 uL, iv after 120 mins by gamma counting; format: ADME, organism-based; conditions: in vivo, 2 h
Lung [48] = assay: Biodistribution in ddY mouse lung at 1 uCi/100 uL, iv after 120 mins by gamma counting; format: ADME, organism-based; conditions: in vivo, 2 h
Kidney [49] = assay: Biodistribution in ddY mouse kidney at 1 uCi/100 uL, iv after 120 mins by gamma counting; format: ADME, organism-based; conditions: in vivo, 2 h; method in brief: as §1
Stomach [50] = assay: Biodistribution in ddY mouse stomach at 1 uCi/100 uL, iv after 120 mins by gamma counting; format: ADME, organism-based; conditions: in vivo, 2 h
Intestine [51] = assay: Biodistribution in ddY mouse intestine at 1 uCi/100 uL, iv after 120 mins by gamma counting; format: ADME, organism-based; conditions: in vivo, 2 h; method in brief: as §1
Thyroid gland [52] = assay: Biodistribution in ddY mouse thyroid at 1 uCi/100 uL, iv after 120 mins by gamma counting; format: ADME, organism-based; conditions: in vivo, 2 h

A Ratio (Brain [1]) of 5.68, a logD [2] of 3.66 and a Drug uptake (Blood [3]) of 11.62 % ID/g were found for `CN(C)c1ccc(/C=C/C(=O)/C=C/c2ccc([125I])cc2)cc1` in this work. It also gave a Drug uptake (Brain [4]) of 1.59 % ID/g, a Drug uptake (Heart [5]) of 6.42 % ID/g and a Drug uptake (Liver [6]) of 44.64 % ID/g. It also gave a Drug uptake (Spleen [7]) of 11.59 % ID/g, a Drug uptake (Lung [8]) of 24.45 % ID/g and a Drug uptake (Kidney [9]) of 15.86 % ID/g. For the same compound, the Drug uptake (Stomach [10]) was 1.16 % ID/organ, the Drug uptake (Intestine [11]) was 1.38 % ID/g and the Drug uptake (Thyroid gland [12]) was 11.56 % ID/g. For the same compound, the Drug uptake (Blood [13]) was 6.58 % ID/g, the Drug uptake (Brain [14]) was 1.11 % ID/g and the Drug uptake (Heart [15]) was 2.69 % ID/g. It also gave a Drug uptake (Liver [16]) of 32.8 % ID/g, a Drug uptake (Spleen [17]) of 9.94 % ID/g and a Drug uptake (Lung [18]) of 12.97 % ID/g. It also gave a Drug uptake (Kidney [19]) of 22.23 % ID/g, a Drug uptake (Stomach [20]) of 1.75 % ID/organ and a Drug uptake (Intestine [21]) of 7.38 % ID/g. It also gave a Drug uptake (Thyroid gland [22]) of 14.93 % ID/g, a Drug uptake (Blood [23]) of 3.98 % ID/g and a Drug uptake (Brain [24]) of 0.63 % ID/g. For the same compound, the Drug uptake (Heart [25]) was 1.62 % ID/g, the Drug uptake (Liver [26]) was 24.64 % ID/g and the Drug uptake (Spleen [27]) was 12.26 % ID/g. For the same compound, the Drug uptake (Lung [28]) was 6.91 % ID/g, the Drug uptake (Kidney [29]) was 15.63 % ID/g and the Drug uptake (Stomach [30]) was 1.85 % ID/organ. The Drug uptake (Intestine [31]) was 11.62 % ID/g, the Drug uptake (Thyroid gland [32]) was 26.77 % ID/g and the Drug uptake (Blood [33]) was 2.16 % ID/g. For the same compound, the Drug uptake (Brain [34]) was 0.28 % ID/g, the Drug uptake (Heart [35]) was 1.03 % ID/g and the Drug uptake (Liver [36]) was 11.54 % ID/g. For the same compound, the Drug uptake (Spleen [37]) was 6.28 % ID/g, the Drug uptake (Lung [38]) was 3.64 % ID/g and the Drug uptake (Kidney [39]) was 7 % ID/g. The Drug uptake (Stomach [40]) was 0.61 % ID/organ, the Drug uptake (Intestine [41]) was 7.68 % ID/g and the Drug uptake (Thyroid gland [42]) was 23.53 % ID/g. For the same compound, the Drug uptake (Blood [43]) was 2.29 % ID/g, the Drug uptake (Brain [44]) was 0.26 % ID/g and the Drug uptake (Heart [45]) was 1.19 % ID/g. The Drug uptake (Liver [46]) was 16.47 % ID/g, the Drug uptake (Spleen [47]) was 7.34 % ID/g and the Drug uptake (Lung [48]) was 3.35 % ID/g. The Drug uptake (Kidney [49]) was 8.55 % ID/g, the Drug uptake (Stomach [50]) was 0.77 % ID/organ and the Drug uptake (Intestine [51]) was 17.65 % ID/g. For the same compound, the Drug uptake (Thyroid gland [52]) was 32.22 % ID/g.
